According to ChEMBL document CHEMBL1240439, “Synthesis and docking studies of novel benzopyran-2-ones with anticancer activity” (2010):

What was measured:
Type in all cases: functional
U-251 = test: Cytotoxicity against human U251 cells assessed as cell growth at 10 uM after 48 hrs by sulforhodamine B assay; details: U-251, 48 h, read-out: Activity
RPMI-8226 = test: Cytotoxicity against human RPMI8226 cells assessed as cell growth at 10 uM after 48 hrs by sulforhodamine B assay; details: RPMI-8226, 48 h, read-out: Activity
OVCAR-3 = test: Cytotoxicity against human OVCAR-3 cells assessed as cell growth at 10 uM after 48 hrs by sulforhodamine B assay; details: OVCAR-3, 48 h, read-out: Activity
SW-620 = test: Cytotoxicity against human SW620 cells assessed as cell growth at 10 uM after 48 hrs by sulforhodamine B assay; details: SW-620, 48 h, read-out: Activity
SNB-19 = test: Cytotoxicity against human SNB19 cells assessed as cell growth at 10 uM after 48 hrs by sulforhodamine B assay; details: SNB-19, 48 h, read-out: Activity
[1] = Cytotoxicity against human Hs 578T cells assessed as cell growth at 10 uM after 48 hrs by sulforhodamine B assay; details: read-out: Activity
SK-MEL-28 = test: Cytotoxicity against human SK-MEL-28 cells assessed as cell growth at 10 uM after 48 hrs by sulforhodamine B assay; details: SK-MEL-28, 48 h, read-out: Activity
HCT-116 = test: Cytotoxicity against human HCT116 cells after 48 hrs by sulforhodamine B assay; details: HCT-116, 48 h
How it was run: (§1)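 Cells were plated at 5000–40,000/well according to doubling time and preincubated 24 h at 37 °C, 5% CO2. Time-zero plates were TCA-fixed. DMSO stocks were diluted in medium with gentamycin to five concentrations (10-fold or ½ log series) plus control, then incubated 48 h. Adherent cells were fixed with cold TCA (suspension cells with 16% final), stained with SRB, and read at 515 nm. GI50, TGI and LC50 were calculated per line.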

MCF7 = test: Cytotoxicity against human MCF7 cells assessed as cell growth at 10 uM after 48 hrs by sulforhodamine B assay; details: MCF7, 48 h, read-out: Activity
HL-60(TB) [2] = test: Cytotoxicity against human HL-60(TB) cells assessed as cell growth at 10 uM after 48 hrs by sulforhodamine B assay; details: HL-60, 48 h, read-out: Activity
IGROV-1 = test: Cytotoxicity against human IGROV1 cells assessed as cell growth at 10 uM after 48 hrs by sulforhodamine B assay; details: IGROV-1, 48 h, read-out: Activity
HCT-15 = test: Cytotoxicity against human HCT15 cells assessed as cell growth at 10 uM after 48 hrs by sulforhodamine B assay; details: HCT-15, 48 h, read-out: Activity
NCI-H522 = test: Cytotoxicity against human NCI-H522 cells assessed as cell growth at 10 uM after 48 hrs by sulforhodamine B assay; details: NCI-H522, 48 h, read-out: Activity
[3] = Cytotoxicity against human ovarian cancer cells after 48 hrs by sulforhodamine B assay; details: Cancer cell lines
How it was run: (§2)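 Cells plated at 5000–40,000/well according to doubling time, then held 24 h at 37 °C, 5% CO2, with time-zero plates TCA-fixed. DMSO stocks (400× top concentration) were diluted in medium containing 50 μg/ml gentamycin, giving five 10-fold or ½-log concentrations. After 48 h, adherent cells were fixed in 10% TCA and suspension cells in 16% TCA (final), stained with 0.4% SRB, read at 515 nm. GI50, TGI and LC50 were calculated per cell line.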

SF-295 = test: Cytotoxicity against human SF295 cells assessed as cell growth at 10 uM after 48 hrs by sulforhodamine B assay; details: SF-295, 48 h, read-out: Activity
[4] = Cytotoxicity against human CNS cancer cells after 48 hrs by sulforhodamine B assay; details: Cancer cell lines; how it was run: as §1
EKVX = test: Cytotoxicity against human EKVX cells assessed as cell growth at 10 uM after 48 hrs by sulforhodamine B assay; details: read-out: Activity
M14 = test: Cytotoxicity against human M14 cells assessed as cell growth at 10 uM after 48 hrs by sulforhodamine B assay; details: M14, 48 h, read-out: Activity
HT-29 = test: Cytotoxicity against human HT-29 cells assessed as cell growth at 10 uM after 48 hrs by sulforhodamine B assay; details: HT-29, 48 h, read-out: Activity
PC-3 = test: Cytotoxicity against human PC3 cells assessed as cell growth at 10 uM after 48 hrs by sulforhodamine B assay; details: PC-3, 48 h, read-out: Activity
HOP-92 = test: Cytotoxicity against human HOP92 cells assessed as cell growth at 10 uM after 48 hrs by sulforhodamine B assay; details: HOP-92, 48 h, read-out: Activity
[5] = Cytotoxicity against human renal cancer cells after 48 hrs by sulforhodamine B assay; details: Cancer cell lines; how it was run: as §2
LOX IMVI [6] = test: Cytotoxicity against human LOXIMVI cells assessed as cell growth at 10 uM after 48 hrs by sulforhodamine B assay; details: read-out: Activity
KM12 = test: Cytotoxicity against human KM12 cells assessed as cell growth at 10 uM after 48 hrs by sulforhodamine B assay; details: KM12, 48 h, read-out: Activity
SK-MEL-2 = test: Cytotoxicity against human SK-MEL-2 cells assessed as cell growth at 10 uM after 48 hrs by sulforhodamine B assay; details: SK-MEL-2, 48 h, read-out: Activity
NCI-H23 = test: Cytotoxicity against human NCI-H23 cells assessed as cell growth at 10 uM after 48 hrs by sulforhodamine B assay; details: NCI-H23, 48 h, read-out: Activity
NCI-H226 = test: Cytotoxicity against human NCI-H226 cells assessed as cell growth at 10 uM after 48 hrs by sulforhodamine B assay; details: NCI-H226, 48 h, read-out: Activity
T47D = test: Cytotoxicity against human T47D cells assessed as cell growth at 10 uM after 48 hrs by sulforhodamine B assay; details: read-out: Activity
SNB-75 = test: Cytotoxicity against human SNB75 cells assessed as cell growth at 10 uM after 48 hrs by sulforhodamine B assay; details: SNB-75, 48 h, read-out: Activity
LOX IMVI [7] = test: Cytotoxicity against human LOXIMVI cells after 48 hrs by sulforhodamine B assay; how it was run: as §1
HL-60(TB) [8] = test: Cytotoxicity against human HL-60(TB) cells after 48 hrs by sulforhodamine B assay; details: HL-60, 48 h
How it was run: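 Cells plated at 5000–40,000/well by doubling time and held 24 h at 37 °C, 5% CO2, with TCA-fixed zero-time plates. Drug given as DMSO stock diluted in medium with 50 μg/ml gentamycin, five concentrations (10-fold or ½ log steps), for 48 h. Settled suspension cells fixed with TCA (final 16%), stained with 0.4% SRB, read at 515 nm. GI50, TGI and LC50 calculated.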

[9] = read-out: LC50 (the source's name)

SMILES: Cc1cc(=O)n(C(=O)COc2ccc3c(-c4ccccc4)cc(=O)oc3c2C)[nH]1
- growth at 10 µM (U-251): -72.4%
- growth at 10 µM (RPMI-8226): -18.2%
- growth at 10 µM (OVCAR-3): -61.1%
- growth at 10 µM (SW-620): -65.9%
- growth at 10 µM (SNB-19): 33.6%
- growth at 10 µM [1]: -4.17%
- growth at 10 µM (SK-MEL-28): -47.2%
- GI50 (HCT-116): 1.94 µM
- TGI (HCT-116): 3.76 µM
- growth at 10 µM (MCF7): -14.4%
- growth at 10 µM (HL-60(TB) [2]): -66.6%
- growth at 10 µM (IGROV-1): -17.5%
- growth at 10 µM (HCT-15): 38.3%
- growth at 10 µM (NCI-H522): -39.2%
- GI50 [3]: 8.53 µM
- TGI [3]: 28.7 µM
- CC50 [3, 9]: 52 µM
- growth at 10 µM (SF-295): -77.2%
- GI50 [4]: 2.58 µM
- TGI [4]: 8.85 µM
- CC50 [4, 9]: 27.7 µM
- growth at 10 µM (EKVX): -33.6%
- growth at 10 µM (M14): 17.6%
- growth at 10 µM (HT-29): -44.2%
- growth at 10 µM (PC-3): -93%
- growth at 10 µM (HOP-92): -64.4%
- GI50 [5]: 10.7 µM
- TGI [5]: 21.4 µM
- CC50 [5, 9]: 55.2 µM
- growth at 10 µM (LOX IMVI [6]): -61.8%
- growth at 10 µM (KM12): -12%
- growth at 10 µM (SK-MEL-2): -12.2%
- growth at 10 µM (NCI-H23): 1.86%
- growth at 10 µM (NCI-H226): 0.36%
- growth at 10 µM (T47D): -1.54%
- growth at 10 µM (SNB-75): -35.2%
- GI50 (LOX IMVI [7]): 1.99 µM
- TGI (LOX IMVI [7]): 3.88 µM
- TGI (HL-60(TB) [8]): 2.62 µM
